ChEMBL document CHEMBL4376872, “Scaffold Hopping of Natural Product Evodiamine: Discovery of a Novel Antitumor Scaffold with Excellent Potency against Colon Cancer” (J Med Chem, 2020)
Converted amounts (≈) assume the structure as drawn. The source made the active and inactive calls. The calls are words filed in the database; no cut-off is given here.

Tests used:
MDA-MB-435 = assay: Antiproliferative activity against human MDA-MB-435 cells assessed as reduction in cell viability incubated for 72 hrs by CCK8 assay; type: functional, cell-based; details: MDA-MB-435, 72 h
A549 = assay: Antiproliferative activity against human A549 cells assessed as reduction in cell viability incubated for 72 hrs by CCK8 assay; type: functional, cell-based; details: A549, 72 h
PC-3 = assay: Antiproliferative activity against human PC3 cells assessed as reduction in cell viability incubated for 72 hrs by CCK8 assay; type: functional, cell-based; details: PC-3, 72 h
[1] = Antiproliferative activity against human MV-3 cells assessed as reduction in cell viability incubated for 72 hrs by CCK8 assay; type: functional, cell-based; details: MV-3, 72 h
BEL-7404 tumor cell line = assay: Antiproliferative activity against human Bel7404 cells assessed as reduction in cell viability incubated for 72 hrs by CCK8 assay; type: functional, cell-based; details: BEL-7404, 72 h
[2] = Antiproliferative activity against human SW579 cells assessed as reduction in cell viability incubated for 72 hrs by CCK8 assay; type: functional, cell-based; details: SW579, 72 h
[3] = biological target: DNA topoisomerase 2-alpha (Homo sapiens) (UniProt P11388); assay: Inhibition of human Top2alpha assessed as decrease in relaxation of supercoiled pBR322 plasmid DNA at 100 uM using supercoiled pBR322 plasmid DNA as substrate incubated for 30 mins by agarose gel electrophoresis analysis
Tubulin (Sus scrofa) = Tubulin (Sus scrofa) (UniProt P02554+P02550); assay: (§1) Inhibition of porcine brain tubulin polymerization measured at 1 min interval over 20 mins by absorbance based assay
Tubulin = Tubulin (Sus scrofa, UniProt P02554+P02550); assay: as §1
Tubulin (Homo sapiens) = Tubulin (Homo sapiens) (UniProt P68371+Q9H4B7+P0DPH7+P68366+Q13509+Q71U36+P04350+Q3ZCM7+P07437+P68363+Q9BQE3+Q6PEY2+Q13885+Q9BVA1+Q9BUF5); assay: Inhibition of tubulin polymerization in human HCT116 cells assessed as disruption of microtubule by measuring clustered microtubule arrangement in cytosol around the nucleus at 0.4 to 10 uM incubated for 12 hrs by immunofluorescence based analysis; type: cell-based
Outline: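 HCT116 cells were exposed to several concentrations for 12 h, with paclitaxel as the control. Nuclei were stained with DAPI and microtubules with mouse anti-α-tubulin. Microtubule organization was imaged by laser confocal microscopy.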

HCT-116 [4] = assay: Induction of apoptosis in human HCT116 cells at 1 uM incubated for 24 hrs by annexin V-FITC and propidium iodide staining based flow cytometry (reference value: 0.86 %); type: functional
HCT-116 [5] = assay: Cell cycle arrest in human HCT116 cells assessed as accumulation in G1 phase at 4 nM incubated for 24 hrs by propidium iodide staining based flow cytometry (reference value: 45.18 %); type: functional
HCT-116 [6] = assay: Cell cycle arrest in human HCT116 cells assessed as accumulation in S phase at 4 nM incubated for 24 hrs by propidium iodide staining based flow cytometry (reference value: 42.31 %); type: functional
HCT-116 [7] = assay: Cell cycle arrest in human HCT116 cells assessed as accumulation in G2 phase at 12 nM incubated for 24 hrs by propidium iodide staining based flow cytometry (reference value: 12.52 %); type: functional
HCT-116 [8] = assay: Cell cycle arrest in human HCT116 cells assessed as accumulation in S phase at 36 nM incubated for 24 hrs by propidium iodide staining based flow cytometry (reference value: 42.31 %); type: functional
HCT-116 [9] = assay: Cell cycle arrest in human HCT116 cells assessed as accumulation in G2 phase at 36 nM incubated for 24 hrs by propidium iodide staining based flow cytometry (reference value: 12.52 %); type: functional
HCT-116 [10] = assay: Induction of apoptosis in human HCT116 cells incubated for 24 hrs by annexin V-FITC and propidium iodide staining based flow cytometry; type: functional, cell-based
[11] = Aqueous solubility of compound at pH 7.4; type: physicochemical
[12] = biological target: Poly [ADP-ribose] polymerase tankyrase-1 (Homo sapiens) (UniProt O95271); assay: Inhibition of TNKS1 (unknown origin) using biotin-NAD+, NAD+ and sIDNA as substrate at 5 uM incubated for 1 hr by ELISA relative to control
[13] = biological target: Poly [ADP-ribose] polymerase tankyrase-2 (Homo sapiens) (UniProt Q9H2K2); assay: Inhibition of TNKS2 (unknown origin) using biotin-NAD+, NAD+ and sIDNA as substrate at 5 uM incubated for 1 hr by ELISA relative to control
[14] = biological target: Tyrosine-protein phosphatase non-receptor type 11 (Homo sapiens) (UniProt Q06124); assay: Inhibition of SHP2 (unknown origin) using DiFMUP as substrate at 5 uM incubated for 30 mins by fluorescence based analysis
[15] = biological target: Histone-lysine N-methyltransferase EZH2 (Homo sapiens) (UniProt Q15910); assay: Inhibition of EZH2 (unknown origin) using plate-coated histone as substrate at 5 uM incubated for 90 mins in presence of 5 uM SAM by AlphaScreen assay relative to control
[16] = biological target: CDK4/Cyclin D3 (Homo sapiens) (UniProt P11802+P30281); assay: Inhibition of CDK4/Cyclin D3 (unknown origin) using Rb as substrate at 5 uM incubated for 40 mins in presence of 10 uM ATP by kinase-Glo luminescence assay relative to control; type: protein-complex assay
[17] = biological target: CDK9/cyclin T1 (Homo sapiens) (UniProt O60563+P50750); assay: Inhibition of CDK9/Cyclin T1 (unknown origin) using PDKtide as substrate at 5 uM incubated for 40 mins in presence of 10 uM ATP by kinase-Glo luminescence assay relative to control; type: protein-complex assay
[18] = biological target: Matrix metalloproteinase-9 (Homo sapiens) (UniProt P14780); assay: Inhibition of MMP9 (unknown origin) using Mca-PLGLDpaAR as substrate at 5 uM preincubated with enzyme for 2 hrs followed by incubation with substrate for 15 mins by fluorescence based analysis relative to control
[19] = biological target: Lysine-specific demethylase 4A (Homo sapiens) (UniProt O75164); assay: Inhibition of JMJD2A (unknown origin) using biotinylated histone H3 peptide as substrate at 5 uM incubated for 60 mins by AlphaScreen assay relative to control
[20] = biological target: Focal adhesion kinase 1 (Homo sapiens) (UniProt Q05397); assay: Inhibition of FAK (unknown origin) using poly (Glu, Tyr) as substrate at 5 uM incubated for 40 mins in presence of 10 uM ATP by kiase-Glo luminescence assay relative to control
Homo sapiens [21] = species on record: Homo sapiens; assay: Inhibition of PDE4A1A (unknown origin) using FAM-cAMP as substrate at 5 uM incubated for 1 hr by fluorescence polarization assay relative to control
Homo sapiens [22] = species on record: Homo sapiens; assay: Inhibition of PDE4D7 (unknown origin) using FAM-cAMP as substrate at 5 uM incubated for 1 hr by fluorescence polarization assay relative to control
[23] = biological target: 3',5'-cyclic-AMP phosphodiesterase 4A (Homo sapiens) (UniProt P27815); assay: Inhibition of PDE4A4 (unknown origin) using FAM-cAMP as substrate at 5 uM incubated for 1 hr by fluorescence polarization assay relative to control
3',5'-cyclic-AMP phosphodiesterase 4A (Homo sapiens), sequence (P27815 whole entry): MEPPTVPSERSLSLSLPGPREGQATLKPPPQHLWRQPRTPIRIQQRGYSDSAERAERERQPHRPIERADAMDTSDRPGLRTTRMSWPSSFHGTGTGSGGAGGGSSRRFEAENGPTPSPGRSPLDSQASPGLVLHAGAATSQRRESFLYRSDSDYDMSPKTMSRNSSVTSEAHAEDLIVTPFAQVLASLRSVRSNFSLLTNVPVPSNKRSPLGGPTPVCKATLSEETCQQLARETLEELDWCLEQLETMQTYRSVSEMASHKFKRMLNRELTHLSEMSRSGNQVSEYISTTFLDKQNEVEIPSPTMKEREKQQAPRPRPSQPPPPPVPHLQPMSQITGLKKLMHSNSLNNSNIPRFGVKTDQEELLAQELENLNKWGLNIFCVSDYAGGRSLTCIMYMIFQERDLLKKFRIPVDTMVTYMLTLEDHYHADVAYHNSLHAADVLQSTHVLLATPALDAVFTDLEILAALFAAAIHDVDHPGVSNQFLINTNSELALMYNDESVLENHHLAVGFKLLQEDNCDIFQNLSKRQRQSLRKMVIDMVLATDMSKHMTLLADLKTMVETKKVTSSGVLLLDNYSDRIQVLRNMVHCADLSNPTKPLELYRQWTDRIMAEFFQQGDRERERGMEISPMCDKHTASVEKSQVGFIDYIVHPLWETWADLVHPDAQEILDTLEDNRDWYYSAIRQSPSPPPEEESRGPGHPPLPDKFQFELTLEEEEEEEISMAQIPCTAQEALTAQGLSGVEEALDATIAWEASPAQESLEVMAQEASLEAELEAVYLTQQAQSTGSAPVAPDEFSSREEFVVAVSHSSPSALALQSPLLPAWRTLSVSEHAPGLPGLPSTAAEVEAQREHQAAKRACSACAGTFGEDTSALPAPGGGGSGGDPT

Poly [ADP-ribose] polymerase tankyrase-1 (Homo sapiens), sequence (O95271 whole entry): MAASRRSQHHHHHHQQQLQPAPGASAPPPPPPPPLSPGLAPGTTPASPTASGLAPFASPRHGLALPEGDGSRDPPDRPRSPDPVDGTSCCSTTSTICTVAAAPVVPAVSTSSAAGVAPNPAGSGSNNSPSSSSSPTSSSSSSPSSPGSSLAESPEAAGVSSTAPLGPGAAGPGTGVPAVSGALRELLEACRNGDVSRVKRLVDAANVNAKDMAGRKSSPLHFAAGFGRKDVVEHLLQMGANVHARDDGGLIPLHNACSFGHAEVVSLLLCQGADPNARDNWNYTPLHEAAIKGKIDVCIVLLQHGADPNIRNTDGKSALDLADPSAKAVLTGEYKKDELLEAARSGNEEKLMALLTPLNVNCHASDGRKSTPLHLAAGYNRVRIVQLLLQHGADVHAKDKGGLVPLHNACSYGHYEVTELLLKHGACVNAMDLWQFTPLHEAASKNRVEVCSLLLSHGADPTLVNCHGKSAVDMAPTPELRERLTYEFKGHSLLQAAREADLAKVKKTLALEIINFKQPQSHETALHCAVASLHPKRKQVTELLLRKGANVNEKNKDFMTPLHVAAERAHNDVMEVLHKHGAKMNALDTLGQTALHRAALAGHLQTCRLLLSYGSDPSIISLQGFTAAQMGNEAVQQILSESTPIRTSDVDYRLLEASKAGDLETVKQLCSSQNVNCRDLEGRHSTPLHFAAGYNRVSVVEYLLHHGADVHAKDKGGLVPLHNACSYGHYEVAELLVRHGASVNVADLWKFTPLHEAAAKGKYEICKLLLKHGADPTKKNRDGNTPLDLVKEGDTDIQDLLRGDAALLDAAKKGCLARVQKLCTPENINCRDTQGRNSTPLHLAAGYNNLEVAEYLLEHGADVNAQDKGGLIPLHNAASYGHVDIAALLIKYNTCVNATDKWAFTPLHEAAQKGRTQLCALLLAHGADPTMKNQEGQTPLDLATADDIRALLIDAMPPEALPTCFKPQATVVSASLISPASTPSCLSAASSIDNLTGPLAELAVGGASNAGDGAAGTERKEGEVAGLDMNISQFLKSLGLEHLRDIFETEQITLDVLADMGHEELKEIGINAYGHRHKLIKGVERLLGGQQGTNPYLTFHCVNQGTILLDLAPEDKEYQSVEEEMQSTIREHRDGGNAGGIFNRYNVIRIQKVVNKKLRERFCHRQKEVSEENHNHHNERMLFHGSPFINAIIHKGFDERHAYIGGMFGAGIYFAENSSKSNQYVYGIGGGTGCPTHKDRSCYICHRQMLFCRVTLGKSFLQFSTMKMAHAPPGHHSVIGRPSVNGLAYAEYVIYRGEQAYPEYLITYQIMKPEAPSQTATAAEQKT
Tubulin (Sus scrofa), sequence (P02550 whole entry, looked up): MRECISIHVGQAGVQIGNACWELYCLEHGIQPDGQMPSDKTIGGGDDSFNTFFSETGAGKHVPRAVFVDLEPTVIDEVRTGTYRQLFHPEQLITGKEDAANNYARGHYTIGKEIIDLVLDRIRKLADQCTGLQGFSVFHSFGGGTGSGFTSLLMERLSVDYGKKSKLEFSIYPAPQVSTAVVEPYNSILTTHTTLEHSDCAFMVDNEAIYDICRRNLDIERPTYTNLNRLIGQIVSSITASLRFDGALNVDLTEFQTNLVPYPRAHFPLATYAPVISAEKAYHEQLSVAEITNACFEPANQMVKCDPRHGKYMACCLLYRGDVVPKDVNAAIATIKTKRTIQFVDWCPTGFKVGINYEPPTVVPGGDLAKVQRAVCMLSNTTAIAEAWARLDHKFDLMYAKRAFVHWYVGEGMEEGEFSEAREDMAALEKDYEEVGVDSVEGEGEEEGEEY
Tubulin (Sus scrofa), sequence (P02554 whole entry, looked up): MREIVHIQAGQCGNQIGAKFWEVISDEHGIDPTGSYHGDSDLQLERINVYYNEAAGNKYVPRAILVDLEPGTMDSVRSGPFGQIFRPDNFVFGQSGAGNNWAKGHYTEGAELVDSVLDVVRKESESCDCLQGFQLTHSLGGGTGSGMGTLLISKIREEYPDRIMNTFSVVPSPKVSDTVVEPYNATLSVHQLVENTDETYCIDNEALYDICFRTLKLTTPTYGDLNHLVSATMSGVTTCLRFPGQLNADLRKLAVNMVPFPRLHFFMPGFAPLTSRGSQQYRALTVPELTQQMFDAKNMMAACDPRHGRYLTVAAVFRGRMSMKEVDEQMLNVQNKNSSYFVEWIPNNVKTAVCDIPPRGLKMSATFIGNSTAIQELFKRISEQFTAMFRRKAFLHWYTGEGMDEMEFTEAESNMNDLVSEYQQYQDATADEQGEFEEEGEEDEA
Lysine-specific demethylase 4A (Homo sapiens), sequence (O75164 whole entry): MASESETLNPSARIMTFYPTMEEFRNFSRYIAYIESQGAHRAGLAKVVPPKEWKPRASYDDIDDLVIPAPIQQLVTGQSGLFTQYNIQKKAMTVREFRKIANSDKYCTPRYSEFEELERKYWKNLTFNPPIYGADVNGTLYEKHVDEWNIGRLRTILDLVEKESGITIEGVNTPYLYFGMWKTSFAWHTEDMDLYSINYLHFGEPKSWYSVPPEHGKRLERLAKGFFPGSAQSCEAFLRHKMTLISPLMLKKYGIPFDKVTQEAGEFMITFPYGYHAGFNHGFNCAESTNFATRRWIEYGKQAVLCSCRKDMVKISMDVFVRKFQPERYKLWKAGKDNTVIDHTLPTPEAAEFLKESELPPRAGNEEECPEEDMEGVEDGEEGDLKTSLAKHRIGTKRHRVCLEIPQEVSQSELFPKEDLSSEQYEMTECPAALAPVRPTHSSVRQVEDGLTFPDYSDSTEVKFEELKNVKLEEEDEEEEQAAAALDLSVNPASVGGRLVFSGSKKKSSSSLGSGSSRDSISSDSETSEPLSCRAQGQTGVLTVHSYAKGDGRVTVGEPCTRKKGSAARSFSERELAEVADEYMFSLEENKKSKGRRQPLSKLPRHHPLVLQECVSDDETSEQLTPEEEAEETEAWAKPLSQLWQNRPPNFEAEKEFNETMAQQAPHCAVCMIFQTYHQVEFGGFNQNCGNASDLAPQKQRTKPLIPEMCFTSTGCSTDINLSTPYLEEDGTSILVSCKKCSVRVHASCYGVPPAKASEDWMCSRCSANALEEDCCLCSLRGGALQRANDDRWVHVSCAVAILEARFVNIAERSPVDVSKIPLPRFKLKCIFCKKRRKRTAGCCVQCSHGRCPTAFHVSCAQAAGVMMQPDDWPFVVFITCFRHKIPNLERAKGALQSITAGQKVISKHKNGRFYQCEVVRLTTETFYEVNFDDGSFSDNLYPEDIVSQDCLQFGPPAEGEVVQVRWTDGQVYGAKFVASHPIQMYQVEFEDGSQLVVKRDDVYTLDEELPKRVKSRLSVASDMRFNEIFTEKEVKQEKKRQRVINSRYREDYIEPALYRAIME
Matrix metalloproteinase-9 (Homo sapiens), sequence (P14780 whole entry): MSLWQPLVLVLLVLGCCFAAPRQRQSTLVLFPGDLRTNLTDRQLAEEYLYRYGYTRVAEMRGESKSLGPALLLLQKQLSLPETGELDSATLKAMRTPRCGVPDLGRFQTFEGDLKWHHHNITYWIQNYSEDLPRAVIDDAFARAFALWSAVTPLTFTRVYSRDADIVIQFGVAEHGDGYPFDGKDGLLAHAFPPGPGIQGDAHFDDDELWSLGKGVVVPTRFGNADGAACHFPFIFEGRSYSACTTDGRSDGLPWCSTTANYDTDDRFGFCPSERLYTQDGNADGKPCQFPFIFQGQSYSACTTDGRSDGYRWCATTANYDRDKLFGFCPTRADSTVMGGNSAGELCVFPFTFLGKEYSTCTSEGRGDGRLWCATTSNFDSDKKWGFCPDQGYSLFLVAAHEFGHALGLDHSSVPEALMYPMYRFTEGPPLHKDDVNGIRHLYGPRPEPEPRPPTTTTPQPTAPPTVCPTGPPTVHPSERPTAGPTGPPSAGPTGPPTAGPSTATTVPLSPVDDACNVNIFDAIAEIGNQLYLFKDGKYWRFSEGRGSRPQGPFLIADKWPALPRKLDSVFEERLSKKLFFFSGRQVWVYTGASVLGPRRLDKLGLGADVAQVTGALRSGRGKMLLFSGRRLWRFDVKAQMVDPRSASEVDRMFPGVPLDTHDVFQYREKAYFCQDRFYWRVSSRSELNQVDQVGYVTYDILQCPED

IC50 (MDA-MB-435): 1 µM
IC50 (A549): 159 µM
IC50 (PC-3): 0.3 µM
IC50 (BEL-7404 tumor cell line): 0.1 µM
inhibition [3]: inactive
inhibition (Tubulin (Sus scrofa)): Dose-dependent effect
IC50 (Tubulin): 26.3 µM
inhibition (Tubulin (Homo sapiens)): Active
solubility [11]: 1.5 µg/mL (≈ 4.27 µM)
inhibition [12]: < 20%
inhibition [13]: < 20%
inhibition [14]: < 20%
inhibition [15]: < 20%
inhibition [16]: < 20%
inhibition [17]: < 20%
inhibition [18]: < 20%
inhibition [19]: < 20%
inhibition [20]: < 20%
inhibition (Homo sapiens [21]): < 20%
inhibition (Homo sapiens [22]): < 20%
inhibition [23]: < 20%
Structure (SMILES): COc1ccc2c(c1)cc1n2CCN2C(=O)c3cc(F)ccc3N(C)C12 (stereo not given)
IC50 [1]: 0.4 µM
IC50 [2]: 6.1 µM
Activity (HCT-116 [4]): 52%
Activity (HCT-116 [5]): 43.01%
Activity (HCT-116 [6]): 39.26%
Activity (HCT-116 [7]): 35.49%
Activity (HCT-116 [8]): 14.85%
Activity (HCT-116 [9]): 84.13%
Activity (HCT-116 [10]): Dose-dependent effect
